PMC3700807 (Planta medica, 2011)
In brackets after ≈: the same amount, converted by molar mass.

How the values were obtained:
[1] = test system: Candida albicans (ATCC 90028); assay: Antimicrobial susceptibility assay, C. albicans; format: cell-based; details: Candida albicans
Procedure, shortened: (§1)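 Yeasts were tested by a modified CLSI broth-dilution method, with growth monitored by optical density. Amphotericin B was the drug control in each assay. IC50 (50% inhibition vs controls) was curve-fitted from duplicate readings. MIC is the lowest concentration allowing no detectable growth. For MFC, 5 μL from each clear well was plated on agar and incubated until growth was seen.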

[2] = Cytotoxicity to PMA transformed THP1 cells; format: cell-based; details: human, PMA transformed THP1 cells
[3] = test system: Leishmania donovani axenic amastigotes; assay: Antileishmanial assay, axenic amastigotes; format: cell-based; details: Leishmania donovani, 72 h, read-out: Leishmania donovani Axenic Amastigotes IC90
[4] = test system: Cryptococcus neoformans (ATCC 90113); assay: Antimicrobial susceptibility assay, C. neoformans; format: cell-based; details: Cryptococcus neoformans
Procedure, shortened: as §1

[5] = test system: Aspergillus fumigatus (ATCC 204305); assay: Antimicrobial susceptibility assay, A. fumigatus; format: cell-based; details: Aspergillus fumigatus
Procedure, shortened: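 Broth-dilution susceptibility test in medium with 5% Alamar Blue for growth detection. Amphotericin B was the drug control in each assay. IC50 (50% inhibition vs controls) was curve-fitted from duplicate readings. MIC is the lowest concentration with no detectable growth. For MFC, 5 μL from each clear well was moved to agar and incubated until growth appeared.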

[6] = test system: Leishmania donovani amastigotes in THP1 macrophage cultures; assay: Antileishmanial macrophage-amastigote assay; format: cell-based; details: Leishmania donovani, THP-1, read-out: Leishmania donovani Macrophage-Amastigotes IC50, amastigotes in THP1 macrophage cultures; mean ± S.D. of three observations
[7] = test system: Plasmodium falciparum D6 (chloroquine-sensitive clone); assay: In vitro antiplasmodial assay; format: cell-based; details: Plasmodium falciparum, D6, read-out: P. falciparum D6 IC50
[8] = test system: Plasmodium falciparum W2 (chloroquine-resistant clone); assay: In vitro antiplasmodial assay; format: cell-based; details: Plasmodium falciparum, W2, read-out: P. falciparum W2 IC50
[9] = test system: Staphylococcus aureus (ATCC 29213); assay: Antimicrobial susceptibility assay, S. aureus; format: cell-based; details: Staphylococcus aureus
Procedure, shortened: (§2)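 Bacteria were tested by a modified CLSI broth-dilution method, with growth read as optical density. Ciprofloxacin was the drug control in each assay. IC50 (50% inhibition relative to controls) was fitted from duplicate readings. MIC is the lowest concentration with no detectable growth. For MBC, 5 μL from each clear well was transferred to agar and incubated until growth appeared.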

[10] = test system: Mycobacterium intracellulare (ATCC 23068); assay: Antimicrobial susceptibility assay, M. intracellulare; format: cell-based; details: Mycobacterium intracellulare
Procedure, shortened: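 Mycobacterium intracellulare (ATCC 23068) was tested by a modified broth susceptibility method, with growth detected in medium containing 5% Alamar Blue. IC50 was fitted against untreated controls from duplicate readings. MIC was taken as the lowest concentration with no detectable growth. For MBC, clear wells were subcultured onto agar and incubated until growth appeared. Ciprofloxacin was included as the drug control in each assay.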

[11] = test system: methicillin-resistant S aureus (MRSA, ATCC 33591); assay: Antimicrobial susceptibility assay, MRSA; format: cell-based, Staphylococcus aureus; details: Staphylococcus aureus, ATCC33591|MRSA
Procedure, shortened: as §2

[12] = test system: Plasmodium falciparum D6 (chloroquine-sensitive clone); details: data reported previously; cited from earlier work
[13] = test system: Plasmodium falciparum W2 (chloroquine-resistant clone); details: data reported previously; cited from earlier work
[14] = test system: Leishmania donovani promastigotes; assay: Antileishmanial assay, promastigotes; format: cell-based; details: Leishmania donovani, 72 h, read-out: Leishmania donovani Promastigotes IC90
VERO cells = VERO cells cytotoxicity; data reported previously; cited from earlier work

Work on `C[C@@H]1[C@H](O)[C@@H](C)/C=C/C=C/C=C/C=C/C=C/C=C/C=C/[C@H](O[C@@H]2O[C@H](C)[C@@H](O)[C@H](N)[C@@H]2O)C[C@@H]2O[C@](O)(C[C@@H](O)C[C@@H](O)[C@H](O)CC[C@@H](O)C[C@@H](O)CC(=O)O[C@H]1C)C[C@H](O)[C@H]2C(=O)O` [Amphotericin B, reference compound] yielded an IC50 ([1]; ATCC90028, read-out: C. albicans IC50) of 0.13 µg/mL (≈ 0.141 µM), an MFC ([1]; ATCC90028, read-out: C. albicans MFC) of 0.63 µg/mL (≈ 0.682 µM) and an IC50 [2] of 3.34 ± 0.41 µg/mL (≈ 3.61 µM). It also gave an IC90 [2] of 8.05 ± 1.33 µg/mL (≈ 8.71 µM), an IC90 [3] of 0.97 ± 0.14 µg/mL (≈ 1.05 µM) and an IC50 ([4]; ATCC90113, read-out: C. neoformans IC50) of 0.32 µg/mL (≈ 0.346 µM). For the same compound, the MFC ([4]; ATCC90113, read-out: C. neoformans MFC) was 1.25 µg/mL (≈ 1.35 µM), the MIC ([4]; ATCC90113, read-out: C. neoformans MIC) was 1.25 µg/mL (≈ 1.35 µM) and the IC50 ([5]; ATCC204305, read-out: A. fumigatus IC50) was 0.72 µg/mL (≈ 0.779 µM). For the same compound, the MFC ([5]; ATCC204305, read-out: A. fumigatus MFC) was 2.5 µg/mL (≈ 2.71 µM), the MIC ([5]; ATCC204305, read-out: A. fumigatus MIC) was 1.25 µg/mL (≈ 1.35 µM) and the IC50 [6] was 0.14 ± 0.02 µg/mL (≈ 0.152 µM).
Work on `C[C@@H]1CC[C@H]2[C@@H](C)C(=O)O[C@@H]3O[C@@]4(C)CC[C@@H]1[C@]32OO4` [Artemisinin] yielded an IC50 [7] of 0.016 µg/mL (≈ 0.0567 µM) and an IC50 [8] of 0.017 µg/mL (≈ 0.0602 µM).
In the case of `CCN(CC)CCCC(C)Nc1ccnc2cc(Cl)ccc12` (centres unmarked) [Chloroquine], the IC50 [7] is reported as 0.017 µg/mL (≈ 0.0531 µM) and the IC50 [8] is reported as 0.14 µg/mL (≈ 0.438 µM).
With `O=C(O)c1cn(C2CC2)c2cc(N3CCNCC3)c(F)cc2c1=O` [Ciprofloxacin, reference compound] the IC50 ([9]; ATCC29213, read-out: S. aureus IC50) was 0.1 µg/mL (≈ 0.302 µM), the MBC ([9]; ATCC29213, read-out: S. aureus MBC) was > 20 µg/mL and the IC50 ([10]; ATCC23068, read-out: M. intracellulare IC50) was 0.25 µg/mL (≈ 0.754 µM). For the same compound, the MBC ([10]; ATCC23068, read-out: M. intracellulare MBC) was > 20 µg/mL, the MIC ([10]; ATCC23068, read-out: M. intracellulare MIC) was 0.5 µg/mL (≈ 1.51 µM) and the IC50 ([11]; read-out: MRSA IC50) was 0.08 µg/mL (≈ 0.241 µM). For the same compound, the MBC ([11]; read-out: MRSA MBC) was 1 µg/mL (≈ 3.02 µM) and the MIC ([11]; read-out: MRSA MIC) was 0.25 µg/mL (≈ 0.754 µM).
In the case of `C[C@@H]1N[C@H](CCCCCCCCCCc2cc(CCCCCCCCCC[C@@H]3CC[C@H](O)[C@@H](C)N3)c3[n+](c2)CCC3)CC[C@H]1O` [Compound 2, prosopilosidine], the “P. falciparum D6 IC50” value [12] is listed as 0.039 ± 0.002 µg/mL, the “P. falciparum W2 IC50” value [13] is listed as 0.095 ± 0.002 µg/mL and the IC50 [2] is listed as 9.49 ± 2.25 µg/mL. For the same compound, the IC90 [2] was > 20 µg/mL, the IC90 [3] was 25.4 ± 5.3 µg/mL and the IC90 [14] was 4.17 ± 0.54 µg/mL. The “VERO IC50” value (VERO cells) was >23.8 µg/mL and the IC50 [6] was 3.23 ± 0.54 µg/mL.
